In ChEMBL document CHEMBL4270530, “Surmounting the resistance against EGFR inhibitors through the development of thieno[2,3-d]pyrimidine-based dual EGFR/HER2 inhibitors” (Eur J Med Chem, 2018):

Experiments:
A-431 = test: Cytotoxicity against human A431 cells over expressing EGFR assessed as reduction in cell viability after 72 hrs by sulforhodamine B assay; type: functional, cell-based; conditions: A-431, 72 h
Outline: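 Cells seeded and grown 24 h, then exposed to 0.1% DMSO vehicle or 0.3125-20 μM compound for 72 h. Fixed with ice-cold 50% TCA (1 h, 4 °C), stained with 0.4% SRB 30 min at room temperature, dye solubilized in 10 mM tris base pH 10.5, OD read at 560 nm. Survival fraction = OD treated/OD vehicle; IC50 from triplicates of at least two independent experiments, mean ± SD.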

HL-60(TB) = test: Growth inhibition of human HL-60(TB) cells assessed as cell growth at 10 uM incubated for 48 hrs by sulforhodamine B assay relative to control; type: functional; conditions: HL-60, 48 h, read-out: Activity
Outline: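 Single-dose (10 µM) screen across the full NCI-60 panel, run by the NCI Developmental Therapeutics Program. Read-out is growth percent relative to untreated control, taken from the NCI one-dose mean graph.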

MOLT-4 = test: Growth inhibition of human MOLT4 cells assessed as cell growth at 10 uM incubated for 48 hrs by sulforhodamine B assay relative to control; type: functional; conditions: MOLT-4, 48 h, read-out: Activity
Outline: (§1)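 NCI-60 one-dose screen run by the NCI Developmental Therapeutics Program at a single 10 µM concentration; growth percent read from the one-dose mean graph.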

SR = test: Growth inhibition of human SR cells assessed as cell growth at 10 uM incubated for 48 hrs by sulforhodamine B assay relative to control; type: functional; conditions: read-out: Activity
Outline: (§2)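 NCI-60 single-dose screen at 10 µM run by the NCI Developmental Therapeutics Program; growth percent read from the one-dose mean graph, with percent inhibition approximated from those growth-percent values.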

EKVX = test: Growth inhibition of human EKVX cells at 10 uM incubated for 48 hrs by sulforhodamine B assay relative to control; type: functional; conditions: read-out: GI; outline: as §1
NCI-H226 = test: Growth inhibition of human NCI-H226 cells assessed as cell growth at 10 uM incubated for 48 hrs by sulforhodamine B assay relative to control; type: functional; conditions: NCI-H226, 48 h, read-out: Activity; outline: as §1
NCI-H460 = test: Growth inhibition of human NCI-H460 cells assessed as cell growth at 10 uM incubated for 48 hrs by sulforhodamine B assay relative to control; type: functional; conditions: NCI-H460, 48 h, read-out: Activity; outline: as §1
HT-29 = test: Growth inhibition of human HT-29 cells assessed as cell growth at 10 uM incubated for 48 hrs by sulforhodamine B assay relative to control; type: functional; conditions: HT-29, 48 h, read-out: Activity; outline: as §1
SW-620 = test: Growth inhibition of human SW620 cells assessed as cell growth at 10 uM incubated for 48 hrs by sulforhodamine B assay relative to control; type: functional; conditions: SW-620, 48 h, read-out: Activity; outline: as §2
SF-268 = test: Growth inhibition of human SF268 cells assessed as cell growth at 10 uM incubated for 48 hrs by sulforhodamine B assay relative to control; type: functional; conditions: SF-268, 48 h, read-out: Activity; outline: as §1
SNB-19 = test: Growth inhibition of human SNB19 cells assessed as cell growth at 10 uM incubated for 48 hrs by sulforhodamine B assay relative to control; type: functional; conditions: SNB-19, 48 h, read-out: Activity; outline: as §1
SNB-75 = test: Growth inhibition of human SNB75 cells assessed as cell growth at 10 uM incubated for 48 hrs by sulforhodamine B assay relative to control; type: functional; conditions: SNB-75, 48 h, read-out: Activity; outline: as §2
Malme-3M = test: Growth inhibition of human MALME-3M cells assessed as cell growth at 10 uM incubated for 48 hrs by sulforhodamine B assay relative to control; type: functional; conditions: read-out: Activity; outline: as §1
MDA-MB-435 = test: Growth inhibition of human MDA-MB-435 cells assessed as cell growth at 10 uM incubated for 48 hrs by sulforhodamine B assay relative to control; type: functional; conditions: MDA-MB-435, 48 h, read-out: Activity; outline: as §1
SK-MEL-28 = test: Growth inhibition of human SK-MEL-28 cells assessed as cell growth at 10 uM incubated for 48 hrs by sulforhodamine B assay relative to control; type: functional; conditions: SK-MEL-28, 48 h, read-out: Activity; outline: as §1
SK-MEL-5 = test: Growth inhibition of human SK-MEL-5 cells assessed as cell growth at 10 uM incubated for 48 hrs by sulforhodamine B assay relative to control; type: functional; conditions: SK-MEL-5, 48 h, read-out: Activity; outline: as §1
UACC-62 = test: Growth inhibition of human UACC62 cells assessed as cell growth at 10 uM incubated for 48 hrs by sulforhodamine B assay relative to control; type: functional; conditions: UACC-62, 48 h, read-out: Activity; outline: as §2
OVCAR-3 = test: Growth inhibition of human OVCAR3 cells assessed as cell growth at 10 uM incubated for 48 hrs by sulforhodamine B assay relative to control; type: functional; conditions: OVCAR-3, 48 h, read-out: Activity; outline: as §1
OVCAR-5 = test: Growth inhibition of human OVCAR5 cells assessed as cell growth at 10 uM incubated for 48 hrs by sulforhodamine B assay relative to control; type: functional; conditions: OVCAR-5, 48 h, read-out: Activity; outline: as §1
OVCAR-8 = test: Growth inhibition of human OVCAR8 cells assessed as cell growth at 10 uM incubated for 48 hrs by sulforhodamine B assay relative to control; type: functional; conditions: OVCAR-8, 48 h, read-out: Activity; outline: as §1
NCI/ADR-RES = test: Growth inhibition of human NCI/ADR-RES cells assessed as cell growth at 10 uM incubated for 48 hrs by sulforhodamine B assay relative to control; type: functional; conditions: read-out: Activity; outline: as §1
786-0 = test: Growth inhibition of human 786-0 cells assessed as cell growth at 10 uM incubated for 48 hrs by sulforhodamine B assay relative to control; type: functional; conditions: 786-0, 48 h, read-out: Activity; outline: as §1
RXF 393 = test: Growth inhibition of human RXF393 cells assessed as cell growth at 10 uM incubated for 48 hrs by sulforhodamine B assay relative to control; type: functional; conditions: RXF 393, 48 h, read-out: Activity; outline: as §1
SN12C = test: Growth inhibition of human SN12C cells assessed as cell growth at 10 uM incubated for 48 hrs by sulforhodamine B assay relative to control; type: functional; conditions: read-out: Activity; outline: as §1
TK-10 = test: Growth inhibition of human TK10 cells at 10 uM incubated for 48 hrs by sulforhodamine B assay relative to control; type: functional; conditions: TK-10, 48 h, read-out: GI; outline: as §2
PC-3 = test: Growth inhibition of human PC3 cells assessed as cell growth at 10 uM incubated for 48 hrs by sulforhodamine B assay relative to control; type: functional; conditions: PC-3, 48 h, read-out: Activity; outline: as §1
MCF7 = test: Growth inhibition of human MCF7 cells assessed as cell growth at 10 uM incubated for 48 hrs by sulforhodamine B assay relative to control; type: functional; conditions: MCF7, 48 h, read-out: Activity; outline: as §1
BT-549 = test: Growth inhibition of human BT549 cells assessed as cell growth at 10 uM incubated for 48 hrs by sulforhodamine B assay relative to control; type: functional; conditions: BT-549, 48 h, read-out: Activity; outline: as §1
T47D = test: Growth inhibition of human T47D cells assessed as cell growth at 10 uM incubated for 48 hrs by sulforhodamine B assay relative to control; type: functional; conditions: read-out: Activity; outline: as §2

SMILES	IC50 (A-431)	growth at 10 µM (HL-60(TB))	growth at 10 µM (MOLT-4)	growth at 10 µM (SR)	inhibition of growth at 10 µM (EKVX)	growth at 10 µM (NCI-H226)	growth at 10 µM (NCI-H460)	growth at 10 µM (HT-29)	growth at 10 µM (SW-620)	growth at 10 µM (SF-268)	growth at 10 µM (SNB-19)	growth at 10 µM (SNB-75)	growth at 10 µM (Malme-3M)	growth at 10 µM (MDA-MB-435)	growth at 10 µM (SK-MEL-28)	growth at 10 µM (SK-MEL-5)	growth at 10 µM (UACC-62)	growth at 10 µM (OVCAR-3)	growth at 10 µM (OVCAR-5)	growth at 10 µM (OVCAR-8)	further results
Nc1ccc(-c2cc3c(Nc4ccc(OCc5cccc(F)c5)c(Cl)c4)ncnc3s2)cc1	9.76 µM	48.2%	30%	14.5%	80%	53.5%	36.5%	84.5%	74.1%	52.1%	77.3%	87.2%	42.1%	43.8%	39.2%	57.7%	55.7%	46.6%	77.9%	63.1%	growth at 10 µM (NCI/ADR-RES): 50.4%; growth at 10 µM (786-0): 37.2%; growth at 10 µM (RXF 393): 52.5%; growth at 10 µM (SN12C): 48.4%; inhibition of growth at 10 µM (TK-10): 70%; growth at 10 µM (PC-3): 29.6%; growth at 10 µM (MCF7): 26.2%; growth at 10 µM (BT-549): 61.2%; growth at 10 µM (T47D): 15.4%
O=[N+]([O-])c1ccc(-c2cc3c(Nc4ccc(OCc5cccc(F)c5)c(Cl)c4)ncnc3s2)cc1	11 µM	79.2%	65.7%	68.6%	20%	86.4%	42.2%	66.9%	93.5%	80.1%	68%	98.5%	94.4%	91.9%	110%	92.8%	79.1%	34.5%	101%	70.3%	growth at 10 µM (NCI/ADR-RES): 80.5%; growth at 10 µM (786-0): 95.4%; growth at 10 µM (RXF 393): 81.3%; growth at 10 µM (SN12C): 83.4%; inhibition of growth at 10 µM (TK-10): 30%; growth at 10 µM (PC-3): 54.1%; growth at 10 µM (MCF7): 78.9%; growth at 10 µM (BT-549): 103%; growth at 10 µM (T47D): 76.6%
